Experimental data from ChEMBL document CHEMBL1151733, “Pirinixic acid derivatives as novel dual inhibitors of microsomal prostaglandin E2 synthase-1 and 5-lipoxygenase” (J Med Chem, 2008).
Activity calls are given as the source filed them. The rule behind the calls is not given here.

Tests used:
[1] = molecular target: T1, Polyunsaturated fatty acid 5-lipoxygenase (Homo sapiens) (UniProt P09917); assay: Inhibition of 5-LO in human PMNL cells at 10 uM relative to control; format: cell-based; set-up: scale not given: the % may be the effect or the level left
T1 sequence (whole entry): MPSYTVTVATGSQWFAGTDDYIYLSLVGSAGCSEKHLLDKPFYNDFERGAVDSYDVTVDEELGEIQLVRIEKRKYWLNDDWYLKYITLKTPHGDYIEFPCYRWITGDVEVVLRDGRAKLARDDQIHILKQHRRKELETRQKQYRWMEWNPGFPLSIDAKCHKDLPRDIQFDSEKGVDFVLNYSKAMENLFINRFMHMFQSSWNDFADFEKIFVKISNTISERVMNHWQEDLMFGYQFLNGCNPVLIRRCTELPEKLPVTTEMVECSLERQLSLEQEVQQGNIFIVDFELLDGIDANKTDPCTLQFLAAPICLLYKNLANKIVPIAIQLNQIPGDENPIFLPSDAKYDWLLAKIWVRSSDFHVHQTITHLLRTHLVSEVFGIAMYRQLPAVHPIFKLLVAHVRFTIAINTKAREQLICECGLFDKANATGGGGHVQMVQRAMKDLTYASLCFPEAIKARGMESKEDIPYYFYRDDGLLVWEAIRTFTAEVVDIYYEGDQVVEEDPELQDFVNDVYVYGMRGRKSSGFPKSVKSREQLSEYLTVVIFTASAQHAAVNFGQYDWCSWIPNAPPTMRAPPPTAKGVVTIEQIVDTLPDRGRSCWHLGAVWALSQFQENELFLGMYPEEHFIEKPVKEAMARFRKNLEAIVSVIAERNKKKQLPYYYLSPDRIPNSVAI
Procedure, shortened: (§1)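 Freshly isolated human PMNL from leukocyte concentrates of healthy donors, 5 × 10⁶ cells/mL in PBS pH 7.4 with 1 mg/mL glucose and 1 mM CaCl₂. Preincubated with compound 15 min at RT, then stimulated with 2.5 µM A23187 plus 20 µM AA for 10 min at 37 °C. Stopped with methanol; LTB₄, its all-trans isomers and 5-H(P)ETE quantified by HPLC with PGB₁ internal standard.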

[2] = molecular target: T2, Prostaglandin E synthase (Homo sapiens) (UniProt O14684); assay: Inhibition of PGES1 in human A549 cell microsome assessed as PGE2 formation at 10 uM by cell-free assay relative to control; set-up: scale not given: the % may be the effect or the level left
T2 sequence (whole entry): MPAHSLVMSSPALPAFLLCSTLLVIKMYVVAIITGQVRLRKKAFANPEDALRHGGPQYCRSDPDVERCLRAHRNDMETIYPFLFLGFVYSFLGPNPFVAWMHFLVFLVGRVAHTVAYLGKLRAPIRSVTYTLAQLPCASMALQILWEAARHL
Procedure, shortened: (§2)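 Microsomes from A549 cells grown with IL-1β (1 ng/mL, 72 h), diluted in 0.1 M potassium phosphate pH 7.4 with 2.5 mM glutathione. Compound or DMSO added 15 min before PGH₂ (20 µM final). Reaction ran 1 min at 4 °C and was stopped with FeCl₂/citric acid. PGE₂ isolated by C18 SPE, then RP-HPLC with UV at 195 nm against 11β-PGE₂ internal standard.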

[3] = molecular target: T3, Prostaglandin G/H synthase 1 (Ovis aries, UniProt P05979); assay: Inhibition of ovine COX1
T3 sequence (P05979 whole entry): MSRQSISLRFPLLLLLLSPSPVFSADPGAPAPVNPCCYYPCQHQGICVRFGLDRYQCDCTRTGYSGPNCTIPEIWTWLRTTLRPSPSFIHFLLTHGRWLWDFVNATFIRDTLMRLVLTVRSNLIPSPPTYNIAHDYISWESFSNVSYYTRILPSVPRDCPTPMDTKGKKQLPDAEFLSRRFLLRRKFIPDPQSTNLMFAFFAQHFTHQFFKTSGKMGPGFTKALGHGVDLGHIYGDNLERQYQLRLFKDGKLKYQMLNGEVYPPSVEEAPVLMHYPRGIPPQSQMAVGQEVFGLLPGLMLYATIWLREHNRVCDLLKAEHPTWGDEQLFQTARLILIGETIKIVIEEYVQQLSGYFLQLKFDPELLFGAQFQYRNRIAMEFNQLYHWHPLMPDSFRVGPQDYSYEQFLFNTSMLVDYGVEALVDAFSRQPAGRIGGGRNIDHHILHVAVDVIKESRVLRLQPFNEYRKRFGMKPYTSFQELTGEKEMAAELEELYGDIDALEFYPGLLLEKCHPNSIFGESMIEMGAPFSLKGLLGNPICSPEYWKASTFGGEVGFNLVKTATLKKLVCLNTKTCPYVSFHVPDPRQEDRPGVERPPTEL
Procedure, shortened: (§3)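 Ovine COX-1 (50 units) or human recombinant COX-2 (20 units) in 100 mM Tris pH 8 with 5 mM glutathione, 5 µM hemoglobin and 100 µM EDTA. Compound preincubation 5 min at 4 °C, then prewarming 60 s at 37 °C. AA added at 5 µM for COX-1 or 2 µM for COX-2, reacted 5 min at 37 °C. 12-HHT extracted and quantified by HPLC. Mean ± SE, n = 3.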

[4] = molecular target: T4, Prostaglandin G/H synthase 2 (Homo sapiens, UniProt P35354); assay: Inhibition of human recombinant COX2; procedure, shortened: as §3
T4 sequence (P35354 whole entry): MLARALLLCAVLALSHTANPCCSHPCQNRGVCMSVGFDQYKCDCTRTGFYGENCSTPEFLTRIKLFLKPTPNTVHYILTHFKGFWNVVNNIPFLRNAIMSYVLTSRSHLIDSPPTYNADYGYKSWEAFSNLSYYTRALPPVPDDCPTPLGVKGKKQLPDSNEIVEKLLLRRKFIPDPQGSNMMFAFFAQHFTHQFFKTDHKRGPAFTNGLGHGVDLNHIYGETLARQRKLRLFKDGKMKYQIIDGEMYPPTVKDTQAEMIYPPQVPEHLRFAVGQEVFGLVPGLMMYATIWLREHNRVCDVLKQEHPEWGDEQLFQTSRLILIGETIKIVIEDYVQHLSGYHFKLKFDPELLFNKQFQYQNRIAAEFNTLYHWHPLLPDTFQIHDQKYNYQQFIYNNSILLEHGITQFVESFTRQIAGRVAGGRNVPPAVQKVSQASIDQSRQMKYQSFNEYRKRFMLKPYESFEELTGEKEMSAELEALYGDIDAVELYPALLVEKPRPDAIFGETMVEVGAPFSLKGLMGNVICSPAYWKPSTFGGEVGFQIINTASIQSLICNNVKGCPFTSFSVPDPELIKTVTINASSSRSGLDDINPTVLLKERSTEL

[5] = molecular target: T5, Polyunsaturated fatty acid 5-lipoxygenase (Homo sapiens, UniProt P09917); assay: Inhibition of human recombinant 5-LO expressed in Escherichia coli by cell-free assay
T5 sequence (P09917 whole entry): T1 sequence (whole entry)
Procedure, shortened: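 Human 5-LO expressed in E. coli MV1190 (pT3-5LO) at 27 °C, partially purified from the 100000g lysate supernatant. Held in PBS pH 7.4 with 1 mM EDTA and 1 mM ATP with compound for 10 min at 4 °C, warmed 30 s at 37 °C, then started with 2 mM CaCl₂ plus 20 µM AA. After 10 min at 37 °C, stopped with cold methanol; products measured by HPLC.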

[6] = molecular target: T6, Prostaglandin G/H synthase 1 (Ovis aries) (UniProt P05979); assay: Inhibition of ovine COX1 assessed as remaining activity at 10 uM relative to control; procedure, shortened: as §3
T6 sequence (whole entry): T3 sequence (P05979 whole entry)

[7] = molecular target: T7, Prostaglandin G/H synthase 2 (Homo sapiens) (UniProt P35354); assay: Inhibition of human recombinant COX2 assessed as remaining activity at 10 uM relative to control; procedure, shortened: as §3
T7 sequence (whole entry): T4 sequence (P35354 whole entry)

[8] = molecular target: T8, Prostaglandin E synthase (Homo sapiens, UniProt O14684); assay: Inhibition of PGES1 in human A549 cell microsome assessed as PGE2 formation by cell-free assay; procedure, shortened: as §2
T8 sequence (O14684 whole entry): T2 sequence (whole entry)

[9] = molecular target: T5, Polyunsaturated fatty acid 5-lipoxygenase; assay: Inhibition of 5-LO in PMNL cells; format: cell-based; procedure, shortened: as §1

Row | Structure (SMILES) | Activity [1] [%] | Activity [2] | IC50 [3] [µM] | IC50 [4] [µM] | IC50 [5] [µM] | Activity [6] [%] | Activity [7] [%] | IC50 [8] [µM] | IC50 [9] [µM]
1 | O=C(O)CSc1nc(OCCc2ccccc2)cc(OCCc2ccccc2)n1 | 40.6 | 66.4% | > 10 | > 10 |  |  |  |  | 
2 | CCCCCCC(Sc1nc(Cl)cc(NCCOc2ccccc2)n1)C(=O)OCC (configuration not stated) | 37.1 | 80.7% | > 10 | > 10 |  |  |  |  | 
3 | CC(=O)N(O)C/C=C/c1cccc(Oc2ccccc2)c1 |  | inactive | > 10 | > 10 |  |  |  |  | 
4 | CCCCCC[C@H](Sc1nc(Cl)cc(Nc2ccc(-c3ccc(C#N)cc3)cc2)n1)C(=O)O | 2.8 | 23% | > 10 | > 10 | 1.5 |  |  |  | 
5 | CCCCCCC(Sc1nc(Cl)cc(Nc2ccc3ncccc3c2)n1)C(=O)OCC (configuration not stated) |  | 39.1% | > 10 | > 10 |  | 69.5 | 61.7 | 5.6 | 
6 | CCCCCCC(Sc1nc(Cl)cc(Nc2cc(OCC(F)(F)F)cc(OCC(F)(F)F)c2)n1)C(=O)O (configuration not stated) | 8 |  |  |  | 3 | 40 | 70.4 |  | 1.5
7 | CCCCC(Sc1nc(OCCc2ccccc2)cc(OCCc2ccccc2)n1)C(=O)OCC (configuration not stated) | 80.1 | inactive | > 10 | > 10 |  |  |  |  | 
8 | CCCCC(Sc1nc(OCCc2ccccc2)cc(OCCc2ccccc2)n1)C(=O)O (configuration not stated) | 2.7 | 43.1% | > 10 | > 10 |  |  |  |  | 
9 | CCCCCCC(Sc1nc(Cl)cc(NCc2ccc(-c3ccccc3)cc2)n1)C(=O)O (configuration not stated) | 3 | 21.8% | > 10 | > 10 | 2 | 67.3 | 61.3 |  | 1
10 | Cc1cccc(Nc2cc(Cl)nc(SC(C(=O)O)c3cccc4ccccc34)n2)c1C (configuration not stated) | 16.8 |  |  |  |  | 42.2 | 32.5 |  | 5
11 | CCCCCCC(Sc1nc(Cl)cc(Oc2ccc3ncccc3c2)n1)C(=O)O (configuration not stated) |  | 67.4% | > 10 | > 10 |  |  |  |  | 
12 | CCCCCCC(Sc1nc(Cl)cc(NCc2ccc(-c3ccccc3)cc2)n1)C(=O)OCC (configuration not stated) | 80.2 | inactive | > 10 | > 10 |  |  |  |  | 

Now from value to compound:

Row | Activity [1] [%] | Activity [2] | IC50 [3] [µM] | IC50 [4] [µM] | IC50 [5] [µM] | Activity [6] [%] | Activity [7] [%] | IC50 [8] [µM] | IC50 [9] [µM] | Structure (SMILES)
13 | 7 | 29.8% | > 10 | > 10 |  |  |  |  |  | CCCCCCCCC(Sc1nc(Cl)cc(Nc2cccc(C)c2C)n1)C(=O)O (configuration not stated)
14 |  | inactive | > 10 | > 10 |  |  |  |  |  | Cc1cccc(Nc2cc(Cl)nc(SC(C)C(=O)O)n2)c1C (configuration not stated)
15 |  | 59% | > 10 | > 10 |  |  |  |  |  | CCCCCCC(Sc1nc(Cl)cc(Nc2ccc3ncccc3c2)n1)C(=O)O (configuration not stated)
16 |  | 85.7% | > 10 | > 10 |  |  |  |  |  | CCCCCCC(Sc1nc(Cl)cc(NCc2ccc3ncccc3c2)n1)C(=O)O (configuration not stated)
17 |  | 31.9% | > 10 | > 10 | 6.5 | 75.2 | 62 |  |  | CCCCCCC(Sc1nc(Cl)cc(Nc2cccc(C)c2C)n1)C(=O)O (configuration not stated)
18 |  | inactive | > 10 | > 10 |  |  |  |  |  | CCCCCCC(Sc1nc(Cl)cc(Nc2cccc(C)c2C)n1)C(=O)OCC (configuration not stated)
19 | 2.8 | 36.8% | > 10 | > 10 | 0.8 |  |  |  |  | CCCCCC[C@@H](Sc1nc(Cl)cc(Nc2ccc(-c3ccc(C#N)cc3)cc2)n1)C(=O)O
20 | 3.1 | 24.9% | > 10 | > 10 | 2 | 71.2 | 53.7 | 2.1 | 0.5 | CCCCCCC(Sc1nc(Cl)cc(Nc2cc(C)c(-c3ccccc3)cc2OC)n1)C(=O)O (configuration not stated)
21 |  | inactive | > 10 | > 10 |  |  |  |  |  | Cc1cccc(Nc2cc(Cl)nc(SCC(=O)O)n2)c1C [PIRINIXIC ACID]
22 | 4.1 | 21.7% | > 10 | > 10 | 1.5 | 52.3 | 57.1 | 1.6 | 0.7 | CCCCCCC(Sc1nc(Cl)cc(Nc2ccc(-c3ccccc3)cc2)n1)C(=O)O (configuration not stated)
23 |  | 83.8% | > 10 | > 10 |  |  |  |  |  | Cc1cccc(Nc2cc(Cl)nc(SC(C)(C)C(=O)O)n2)c1C
24 | 28 | 79.9% | > 10 | > 10 |  |  |  |  |  | CCCCCCC(Sc1nc(Cl)cc(NCCOc2ccccc2)n1)C(=O)O (configuration not stated)
25 |  | 74.6% | > 10 | > 10 |  |  |  |  |  | Cc1cccc(Nc2cc(Cl)nc(SC(C(=O)O)c3ccccc3)n2)c1C (configuration not stated)
26 |  | inactive | > 10 | > 10 |  |  |  |  |  | CCCCC(Sc1nc(Cl)cc(Nc2cccc(C)c2C)n1)C(=O)O (configuration not stated)
27 | 2.7 | 26.1% | > 10 | > 10 | 1.5 | 66 | 61.2 |  | 0.4 | CCCCCCC(Sc1nc(Cl)cc(Nc2ccc(-c3ccc(C#N)cc3)cc2)n1)C(=O)O (configuration not stated)
28 | 16.1 | 70% | > 10 | > 10 |  |  |  |  |  | CCCCCCC(Sc1nc(Cl)cc(NCCc2ccccc2)n1)C(=O)O (configuration not stated)
